The source of these data is ChEMBL document CHEMBL4613249, “Serendipitous Discovery of Leucine and Methionine Depletion Agents during the Search for Polyamine Transport Inhibitors” (J Med Chem, 2020).

The subject of data set [1] is L3.6pl. The data set is described as follows: Effect on polyamine level in human L3.6PL cells assessed as decrease in intracellular spermidine level at 2 to 7 uM measured after 72 hrs in presence of amine oxidase suppressor aminoguanidine by LCMS analysis. The class given is functional, cell-based. As to conditions: in the assay text read “by N-dansylation and HPLC analysis” for “by LCMS analysis”. The method in brief: (§1)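 L3.6pl cells, 50,000 cells/mL in 10 mL per Petri dish with 1 mM aminoguanidine, plated overnight. Dosed with compound at 2, 5 or 7 μM from PBS stocks, then 72 h at 37°C. Intracellular polyamines measured by N-dansylation and HPLC, in duplicate, as nmol/mg protein against a parallel untreated control.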

In data set [2] the test system is L3.6pl. Briefly: Effect on polyamine level in human L3.6PL cells assessed as agmatine level per mg protein in supernatant at 2 uM measured after 72 hrs in presence of amine oxidase suppressor aminoguanidine by LCMS analysis (reference value: 101 pmol/mg). The data set is classed as functional.
Data set [3] deals with L3.6pl. The data set is described as follows: Effect on polyamine level in human L3.6PL cells assessed as intracellular putrescine level at 7 uM measured after 72 hrs in presence of amine oxidase suppressor aminoguanidine by LCMS analysis relative to control. The data set is classed as functional. As to conditions: in the assay text read “by N-dansylation and HPLC analysis” for “by LCMS analysis”. The method in brief: as §1

The target in data set [4] is Large neutral amino acids transporter small subunit 1 (Homo sapiens) (UniProt Q01650). The data set is described as follows: Induction of LAT1-mediated polyamine efflux in aminoguanidine pretreated human L3.6PL cells assessed as reduction in cell viability at 5 uM measured after 72 hrs in presence of spermine by MTS assay. The data set is classed as cell-based. The method in brief: (§2)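 L3.6pl cells pre-incubated 24 h with 250 μM aminoguanidine. Then given increasing compound plus putrescine, spermidine or spermine, each fixed at 1 or 5 μM, for 72 h at 37°C. Growth by MTS relative to untreated control.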
Sequence of Large neutral amino acids transporter small subunit 1 (Homo sapiens) (Q01650 whole entry): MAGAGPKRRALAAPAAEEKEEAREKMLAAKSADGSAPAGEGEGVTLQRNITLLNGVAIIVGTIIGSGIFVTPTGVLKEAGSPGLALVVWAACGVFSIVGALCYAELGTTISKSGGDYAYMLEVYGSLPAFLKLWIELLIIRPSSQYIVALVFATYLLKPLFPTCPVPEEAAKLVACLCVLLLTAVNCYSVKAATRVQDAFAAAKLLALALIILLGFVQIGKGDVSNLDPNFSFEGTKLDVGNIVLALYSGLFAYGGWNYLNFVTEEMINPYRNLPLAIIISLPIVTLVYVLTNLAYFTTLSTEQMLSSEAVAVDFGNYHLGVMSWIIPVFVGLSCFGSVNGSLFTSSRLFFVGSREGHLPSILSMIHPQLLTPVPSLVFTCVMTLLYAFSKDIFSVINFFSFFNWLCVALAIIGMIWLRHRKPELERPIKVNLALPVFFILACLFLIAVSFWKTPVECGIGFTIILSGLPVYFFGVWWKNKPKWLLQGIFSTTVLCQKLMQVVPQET
On the technique in general: Formazan colour is commonly taken as a measure of viable cells.

Data set [5] shares this target. The data set is described as follows: Induction of LAT1-mediated polyamine efflux in aminoguanidine pretreated human L3.6PL cells assessed as reduction in cell viability at 5 uM measured after 72 hrs in presence of spermidine by MTS assay. The class given is cell-based. The method in brief:
as §2

Data set [6] has as its system L3.6pl. Briefly: Effect on polyamine level in human L3.6PL cells assessed as putrescine level per mg protein in supernatant at 2 uM measured after 72 hrs in presence of amine oxidase suppressor aminoguanidine by LCMS analysis (reference value: 977 +/- 522 pmol/mg). The class given is functional.
Data set [7] relates to L3.6pl. Briefly: Effect on polyamine level in human L3.6PL cells assessed as spermine level per mg protein in supernatant at 5 uM measured after 72 hrs in presence of amine oxidase suppressor aminoguanidine by LCMS analysis (reference value: 6152 +/- 5596 pmol/mg). The class given is functional.
Data set [8] concerns the target Large neutral amino acids transporter small subunit 1 (Homo sapiens) (UniProt Q01650). Briefly: Inhibition of LAT1-mediated amino acid transport in human L3.6PL cells assessed as reduction in intracellular methionine level by measuring methionine level per mg protein in cell lysate at 2 uM measured after 72 hrs by LCMS analysis (reference value: 167 +/- 67 pmol/mg). The class given is cell-based. The method in brief:
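L3.6pl cells (50,000 cells/mL, 10 mL, 1 mM aminoguanidine) were seeded in poly-lysine-treated 9 cm dishes and incubated overnight at 37°C. They were then dosed with compound at 2, 5 or 7 μM from PBS stocks (2, 5, 7 mM) and incubated 72 h. Runs were done in triplicate, with amino acid levels per mg protein.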

Data set [9] relates to CHO-K1. Briefly: Induction of polyamine efflux in aminoguanidine pretreated CHOK1 cells assessed as reduction in cell viability measured after 72 hrs in presence of spermidine by MTS assay. The class given is ADME, cell-based, Cricetulus griseus. As to conditions: chinese hamster, cho-k1, 72 h.
For data set [10], the system named is L3.6pl. Briefly: Effect on polyamine level in human L3.6PL cells assessed as methionine level human L3.6PL cells assessed per mg protein in supernatant at 2 uM pretreated with aminoguanidine for 24 hrs followed by compound treatment after 72 hrs by LCMS analysis (reference value: 22834 +/- 1984 pmol/mg). The data set is classed as functional.
The test system of data set [11] is L3.6pl. Briefly: Effect on polyamine level in human L3.6PL cells assessed as ornithine level per mg protein in supernatant at 2 uM measured after 72 hrs in presence of amine oxidase suppressor aminoguanidine by LCMS analysis (reference value: 10588 +/- 3212 pmol/mg). The class given is functional.
Data set [12] deals with CHO-K1. The data set is described as follows: Cytotoxicity against CHOK1 cells assessed as effect on cell growth at < 7 uM measured after 48 hrs by MTS assay. The data set is classed as cell-based, Cricetulus griseus. As to conditions: chinese hamster, cho-k1, 48 h.
For data set [13], the system named is CHO-K1. Briefly: Cytotoxicity against CHOK1 cells assessed as effect on cell growth up to 6 uM measured after 48 hrs by MTS assay. The class given is cell-based, Cricetulus griseus. As to conditions: chinese hamster, cho-k1, 48 h.
For data set [14], the system named is CHO-K1. The data set is described as follows: Induction of polyamine efflux in aminoguanidine pretreated CHOK1 cells assessed as reduction in cell viability measured after 72 hrs in presence of spermine by MTS assay. The class given is ADME, cell-based, Cricetulus griseus. As to conditions: chinese hamster, cho-k1, 72 h.

The source made the active and inactive calls. The calls are words filed in the database; no cut-off is given here.

As to `CC(C)CCN1CCN([C@@H](CNCc2ccccc2)CC2CCCCC2)C[C@@H]1CC(C)C`, the result in [1], in data set [4] and in data set [5] was Active. The Activity was 297 pmol/mg in [2]; 83% in data set [3]; 938 pmol/mg in data set [6]; 2690 pmol/mg in data set [7]; 226 pmol/mg in data set [8]; “Active” in data set [9]. Also, the Activity is 17686 pmol/mg in data set [10]; 9249 pmol/mg in [11]; “Non-Toxic” in [12]; “Non-Toxic” in data set [13]; “Active” in data set [14].
